Experimental findings from ChEMBL document CHEMBL1126123, “Reversible inhibitors of the gastric (H+/K+)-ATPase. 3. 3-substituted-4-(phenylamino)quinolines” (J Med Chem, 1992) are described below.

Test [1] has as its target T1, Potassium-transporting ATPase (Sus scrofa, UniProt P19156). Kind of test: […] inhibit the activity of K+ stimulated gastric ATPase. In kind it is tissue-based, Stomach. The essentials:
(§1)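 Initial screen of K+-stimulated ATPase activity in a lyophilized gastric vesicle preparation at pH 7, in vitro.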

In test [2] the target is Potassium-transporting ATPase (Rattus norvegicus) (UniProt P09626+P18598). Description: Inhibition of pentagastrin stimulated gastric acid secretion in anesthetized rat at 10 umol/kg upon intravenous administration. In kind it is functional, organism-based. The following applies: Stomach.
Test [3] has as its system Canis familiaris. Description: Inhibition of histamine stimulated gastric acid secretion was tested in heidenhain pouch dog at 4 uM/kg upon oral administration. Format: functional, Canis lupus familiaris, Stomach.
In test [4] the target is T2, Potassium-transporting ATPase subunit beta (Rattus norvegicus) (UniProt P18598).
T2 sequence (whole entry): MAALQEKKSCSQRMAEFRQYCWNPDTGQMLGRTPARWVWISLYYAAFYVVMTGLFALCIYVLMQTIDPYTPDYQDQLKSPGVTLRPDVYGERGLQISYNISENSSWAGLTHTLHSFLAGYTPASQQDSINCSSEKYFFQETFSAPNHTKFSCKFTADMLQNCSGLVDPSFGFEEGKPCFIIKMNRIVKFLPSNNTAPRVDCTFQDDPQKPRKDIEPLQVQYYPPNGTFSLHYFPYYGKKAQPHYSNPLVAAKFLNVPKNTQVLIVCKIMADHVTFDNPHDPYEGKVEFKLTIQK
Kind of test: Inhibition of pentagastrin stimulated gastric acid secretion in anesthetized rat upon intravenous administration. Format: functional, organism-based. Particulars: Stomach. The essentials:
(§2)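 Anesthetized rat with lumen-perfused stomach; acid secretion induced by pentagastrin; compound given intravenously.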

Test [5] has as its system Canis familiaris. Kind of test: Inhibition of histamine stimulated gastric acid secretion was tested in heidenhain pouch dog at 1 umol/kg upon intravenous administration. In kind it is functional. The following applies: Canis lupus familiaris, Stomach.
Test [6] addresses T3, Potassium-transporting ATPase (Sus scrofa) (UniProt P18434+P19156). Kind of test: […] inhibit the activity of K+ stimulated gastric ATPase at 100 uM. Format: tissue-based. Particulars: Stomach.
Test [7] has as its target T1, Potassium-transporting ATPase. Description: (§3) […] inhibit the activity of gastric H+/K+ ATPase. In kind it is tissue-based, Stomach. Put shortly: as §1
The test system of test [8] is Canis familiaris. Kind of test: Inhibition of histamine stimulated gastric acid secretion was tested in heidenhain pouch dog upon oral administration. Format: functional. Particulars: Canis lupus familiaris, Stomach.
The subject of test [9] is Canis familiaris. Description: Inhibition of histamine stimulated gastric acid secretion was tested in heidenhain pouch dog upon intravenous administration. Format: functional. Particulars: Canis lupus familiaris, Stomach.
In test [10] the test system is Rattus norvegicus. Kind of test: Compound was evaluated for inhibition pentagastrin stimulated gastric acid secretion in anesthetized rat when administered intravenously. The following applies: Stomach, iv. Format: functional. The essentials: as §2
Test [11] concerns Rattus norvegicus. Kind of test: inhibition pentagastrin stimulated gastric acid secretion in anesthetized rat when compound (10 umol/kg) administered intravenously. In kind it is functional, Stomach.
Test [12] deals with T3, Potassium-transporting ATPase (Sus scrofa). The description is as §3. In kind it is tissue-based. The following applies: Stomach. The essentials:
as §1

T1 sequence (P18434 whole entry): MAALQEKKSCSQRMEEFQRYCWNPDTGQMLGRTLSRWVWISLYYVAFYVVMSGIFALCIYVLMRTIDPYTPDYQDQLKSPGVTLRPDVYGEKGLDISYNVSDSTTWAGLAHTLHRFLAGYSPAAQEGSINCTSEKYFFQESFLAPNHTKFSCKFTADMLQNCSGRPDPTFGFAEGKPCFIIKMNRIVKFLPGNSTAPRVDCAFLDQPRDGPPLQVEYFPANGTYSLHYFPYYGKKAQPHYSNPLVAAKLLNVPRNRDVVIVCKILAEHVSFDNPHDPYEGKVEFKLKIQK
T1 sequence (P19156 whole entry): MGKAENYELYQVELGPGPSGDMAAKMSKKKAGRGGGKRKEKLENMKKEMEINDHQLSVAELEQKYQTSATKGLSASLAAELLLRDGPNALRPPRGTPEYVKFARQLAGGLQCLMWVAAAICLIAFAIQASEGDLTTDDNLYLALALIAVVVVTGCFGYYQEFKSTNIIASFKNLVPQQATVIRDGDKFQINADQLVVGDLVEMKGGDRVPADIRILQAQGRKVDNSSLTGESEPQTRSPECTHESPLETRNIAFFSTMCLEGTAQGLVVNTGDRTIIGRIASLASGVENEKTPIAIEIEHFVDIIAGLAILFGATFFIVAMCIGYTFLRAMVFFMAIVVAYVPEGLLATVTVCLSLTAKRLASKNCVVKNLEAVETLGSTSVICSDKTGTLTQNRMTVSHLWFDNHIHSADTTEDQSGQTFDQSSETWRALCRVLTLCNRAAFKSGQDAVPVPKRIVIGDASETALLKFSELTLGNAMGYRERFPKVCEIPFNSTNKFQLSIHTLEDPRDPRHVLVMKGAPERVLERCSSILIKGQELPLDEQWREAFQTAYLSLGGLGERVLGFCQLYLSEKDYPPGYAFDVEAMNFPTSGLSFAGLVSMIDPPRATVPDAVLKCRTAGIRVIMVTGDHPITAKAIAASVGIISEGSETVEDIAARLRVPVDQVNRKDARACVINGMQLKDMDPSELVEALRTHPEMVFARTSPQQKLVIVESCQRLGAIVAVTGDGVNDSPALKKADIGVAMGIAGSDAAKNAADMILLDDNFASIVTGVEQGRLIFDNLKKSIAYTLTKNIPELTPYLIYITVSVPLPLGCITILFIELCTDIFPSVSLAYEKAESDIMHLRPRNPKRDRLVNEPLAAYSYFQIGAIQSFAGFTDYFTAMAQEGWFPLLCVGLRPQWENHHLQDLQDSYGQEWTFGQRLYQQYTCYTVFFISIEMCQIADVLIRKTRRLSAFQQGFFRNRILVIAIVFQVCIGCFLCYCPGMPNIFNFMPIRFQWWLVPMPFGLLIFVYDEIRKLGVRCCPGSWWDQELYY

Usually IC50 stands for the concentration at which inhibition is half-maximal. High values mean weaker potency, low ones greater potency. `CCCC(O)c1cnc2c(OC)cccc2c1Nc1ccccc1C` (stereo not given) came in with an IC50 in test [1] of 55 µM.
By inhibition is commonly meant how much of the control response was suppressed. Low values mean little suppression, high ones strong suppression. In test [1], `CCCSc1cnc2ccccc2c1Nc1ccccc1C` came in with an IC50 of 5.14 µM. The same compound came in with an inhibition in [2] of 11%.
As a reminder, the Inhibition is how much of the control response was suppressed. As to `COc1cccc2c(Nc3ccccc3C)c(C(=O)C(C)(C)C)cnc12`, the IC50 in [1] amounted to 2.6 µM. The compound also had an inhibition in test [2] of 63%. In test [3], this compound displayed an Inhibition of 11.3%.
Usually ED50 stands for the dose at which the effect has come halfway, by size or by number of responders. Low values mean greater potency, high ones weaker potency. In [1], `COCC(=O)c1cnc2c(OC)cccc2c1Nc1ccccc1C` came in with an IC50 of 12.1 µM. Besides, in [4], the ED50 came to 12.2 µmol/kg.
In test [1], `C=CCNC(=O)c1cnc2c(OC)cccc2c1Nc1ccccc1C` gave an IC50 of 3.45 µM. Also, the inhibition in test [2] was 38%.
The inhibition in vivo is the percentage by which the read-out fell short of the control. In test [1], `CCCC(=O)c1cnc2ccccc2c1Nc1ccccc1C` yielded an IC50 of 0.97 µM. Besides, in [5], the inhibition in vivo at 1 µmol/kg is 45.4%. This compound gave an ED50 in test [4] of 5.45 µmol/kg.
In test [1], `COc1cccc2c(Nc3ccccc3C)c(C(=O)OCCN(C)C)cnc12` gave an IC50 of 44 µM. Also, in test [2], the inhibition is 19%.
`COc1cccc2c(Nc3ccccc3C)c(C(=O)NC(C)(C)CO)cnc12`: the inhibition in test [2] turned out to be 13%; in [6], 26%.
Turning to `Cc1ccccc1Nc1ccnc2ccccc12`, inhibition in test [1] was half-maximal at 1.43 µM (IC50). Also, the inhibition in [2] is 16%.
On the same counts, the results for `Cc1ccccc1Nc1c(N)cnc2ccccc12` are 30.6 µM and 27%.
Regarding `COc1cccc2c(Nc3ccccc3C)c(C(=O)C3CCCC3)cnc12`, in [1], 1.7 µM corresponded to half-maximal inhibition (IC50). This compound came in with an inhibition in test [2] of 56%. Further, the Inhibition in test [3] is reported as 55.7%.
In test [1], `CCCc1cnc2c(OC)cccc2c1Nc1ccccc1C` returned an IC50 of 8.63 µM. Moreover, the inhibition in test [2] came out at 34%.
`COc1cccc2c(Nc3ccccc3C)c(C(C)O)cnc12` (stereo not given): the IC50 in test [1] is 24 µM.
`COc1cccc2c(Nc3ccccc3C)c(C(N)=O)cnc12` yielded an IC50 in test [7] of 15.3 µM.
In test [1], `COc1cccc2c(Nc3ccccc3C)c(C(C)=O)cnc12` gave an IC50 of 4.8 µM. In test [5], this compound showed an inhibition in vivo at 1 µmol/kg of 11%. In [4], the ED50 came to 13.2 µmol/kg.
As to `CN/C(=N\CCSCc1nc[nH]c1C)NC#N` [CIMETIDINE], the results for the 50% effective dose (ED50) in test [8] and in [9] were 8.5 µmol/kg and 1.7 µmol/kg, respectively.
Take `CCCCNC(=O)c1cnc2c(OC)cccc2c1Nc1ccccc1C`: in test [1], the IC50 was determined as 65 µM. The same compound returned an inhibition in [2] of 30%.
In test [1], `COc1cccc2c(Nc3ccccc3C)c(C)cnc12` had an IC50 of 6.1 µM. For the same compound, the inhibition in test [2] came out at 12.5%.
Consider `COc1cccc2c(Nc3ccccc3C)c(C(=O)C3CCC3)cnc12`, for which the IC50 in test [1] is 1.2 µM. The same compound gave an inhibition in test [2] of 47%.
Regarding `COc1cccc2c(Nc3ccccc3C)c(C(=O)C3CCCCC3)cnc12`, the IC50 in [1] came out at 3.8 µM. Also, the inhibition in test [2] is 42%.
In [1], `CCOC(=O)c1cnc2ccccc2c1Nc1ccccc1C` came in with an IC50 of 0.6 µM. In addition, the inhibition in test [2] is 49%.
As for `CCOC(=O)c1cnc2c(OC)cccc2c1Nc1ccccc1C.Cl`, the Inhibition in [3] came to 11.1%. Besides, the ED50 worked out at 8.23 µmol/kg in test [10] and 0.49 µmol/kg in [9].
Take `COc1cccc2c(Nc3ccccc3C)c(C(=O)NCc3ccccc3)cnc12`: the IC50 in test [1] was 49 µM. The inhibition in test [2] was found to be 13%.
`CNC(=O)c1cnc2c(OC)cccc2c1Nc1ccccc1C` displayed an IC50 in test [7] of 6.73 µM. In [11], this compound gave an Inhibition of 28%.
On to `COc1cccc2c(Nc3ccccc3C)ccnc12`, for which, in test [1], the 50% inhibitory concentration (IC50) was found to be 0.1 µM. In [4], it took a dose of 12.7 µmol/kg to reach the 50% effect level (ED50).
Turning to `COc1cccc2c(Nc3ccccc3C)c(C(=O)c3ccccc3)cnc12`, the midpoint of inhibition in [1], the IC50, lay at 16.1 µM.
On the same count and under the same terms, the result for `CO/N=C(\C)c1cnc2c(OC)cccc2c1Nc1ccccc1C` reads 20.5 µM.
Turning to `CCOC(=O)c1cnc2c(OC)cccc2c1Oc1ccccc1C`, the inhibition in test [6] was found to be 13%.
In test [1], `CCNC(=O)c1cnc2c(OC)cccc2c1Nc1ccccc1C` yielded an IC50 of 2.94 µM. The inhibition in test [2] is 58%.
In the case of `CCC(=O)c1cnc2c(OC)cccc2c1Nc1ccccc1C`, in test [1], the IC50 amounted to 0.4 µM. This compound also registered an Inhibition in test [3] of 92.3%. The same compound returned an inhibition in vivo at 1 µmol/kg in test [5] of 80.9%. Besides, in test [4], the ED50 stood at 1.39 µmol/kg.
For the compound `COc1cccc2c(Nc3ccccc3C)c(C(=O)N3CCCC3)cnc12`, the inhibition in test [2] came to 15%; in [6] it was 20%.
On to `CCCNC(=O)c1cnc2c(OC)cccc2c1Nc1ccccc1C`, for which the half-maximal inhibitory concentration (IC50) in test [1] is 22 µM. The inhibition in test [2] came to 40%.
`Cc1ccccc1Nc1c([N+](=O)[O-])cnc2ccccc12` yielded an inhibition in test [2] of 30%.
`CCOC(=O)c1cnc2c(OC)cccc2c1N(C)c1ccccc1` displayed an IC50 in [1] of 89 µM.
On to `CCC[S+]([O-])c1cnc2ccccc2c1Nc1ccccc1C` (stereo not given), for which the inhibition in test [2] is 21%; in test [6], 19%.
For the compound `CCCCCC(=O)c1cnc2c(OC)cccc2c1Nc1ccccc1C`, in test [1], the midpoint of inhibition, the IC50, lay at 2.77 µM. In test [4], it took a dose of 10.7 µmol/kg to reach the 50% effect level (ED50).
Regarding `Cc1ccccc1Nc1c(Br)cnc2ccccc12`, in [1], it took 14.1 µM to reach half-maximal inhibition (IC50). The inhibition in [2] came to 31%.
For the compound `CCCC(=O)c1cnc2c(OC)cccc2c1Nc1ccccc1C`, the IC50 in test [1] worked out at 1.05 µM. Also, the values for the ED50 in test [8], in [4] and in test [9] were 1.6 µmol/kg, 2.62 µmol/kg and 0.26 µmol/kg, respectively.
On to `COc1cccc2c(Nc3ccccc3C)c(CO)cnc12`, for which, in test [7], the IC50 was 11.6 µM. In addition, in [11], the Inhibition is listed as 5%.
`COc1cccc2c(Nc3ccccc3C)c(C(=O)C(C)C)cnc12` came in with an IC50 in test [1] of 1.09 µM. Moreover, the Inhibition in [3] is given as 44.6%. For the same compound, in test [5], the inhibition in vivo at 1 µmol/kg turned out to be 75%. The compound also returned an ED50 in test [4] of 1.92 µmol/kg.
In test [1], `CCC(CC)C(=O)c1cnc2c(OC)cccc2c1Nc1ccccc1C` returned an IC50 of 1.8 µM. In test [2], this compound came in with an inhibition of 55%.
Consider `COc1cccc2c(Nc3ccccc3C)c(C(=O)O)cnc12`, for which the inhibition in test [12] came to 30%.
As for `CCOC(=O)c1cnc2c(OC)cccc2c1Nc1ccccc1.Cl`, half-maximal inhibition in test [7] (IC50) was put at 3.54 µM. Besides, in [11], the Inhibition is recorded as 38%.
In test [1], `CCCC(=O)c1cnc2c(OC)cccc2c1Nc1ccccc1` gave an IC50 of 4 µM. Further, the inhibition in [2] amounted to 34%.
